Sampled rows, rich in hits. Any-hit rate of the full collection: about 1.5%.
CASP6 VEID inh – blocks human caspase-6 cleavage activity; purified caspase-6, Z-VEID-R110 cleavage fluorescence; 350,000 tested, 0.53% active; inhibition, % at 12.5 µM;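 active means mean inhibition across replicates at least about 35%, with every replicate also reaching that limit, limit read from the data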
Target sequence (P55212 24-179 limits assumed): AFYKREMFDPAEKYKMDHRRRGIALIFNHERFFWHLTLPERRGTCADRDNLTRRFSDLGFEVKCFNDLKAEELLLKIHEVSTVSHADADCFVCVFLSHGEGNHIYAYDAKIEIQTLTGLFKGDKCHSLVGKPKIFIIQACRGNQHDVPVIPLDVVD
Target sequence (P55212 194-293 limits assumed): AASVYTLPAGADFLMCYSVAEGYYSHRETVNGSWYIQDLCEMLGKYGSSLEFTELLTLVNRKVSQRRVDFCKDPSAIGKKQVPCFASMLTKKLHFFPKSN
NSD2 inh – blocks human histone methyltransferase NSD2; 310,000 tested, 0.54% active; inhibition, % at 12.5 µM; NSD2 peptide methylation, AlphaScreen, 120 min; AID 743445; O96028
DNMT1 block – inhibitors of human DNMT1 | P26358 | DNMT1 molecular beacon, Hinp1I cleavage, fluorescence | inhibition (reported as % activation of signal), % at 10 µM | 360,000 tested, 0.83% active | AID 588458
HCV NS3 hel inh – HCV NS3 helicase inhibition. NS3 helicase DNA unwinding, Cy5 molecular beacon fluorescence. inhibition, % at 10.9 µM. 290,000 tested, 0.56% active;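 active means inhibition above the mean of all tested compounds plus 3 SD, set per campaign, cut at about 35% in these data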
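Measured by: Cy5 fluorescence, 0 and 60 min reads / Assay system: NS3 helicase fragment of HCV / Control set: low DMSO, high thioflavine S at 110 µM / Times: 1 h reaction at 25 °C, ATP-initiated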
Beacon interf DR – beacon fluorescence artifact, dose response counter-screen | IC50, µM | molecular beacon fluorescence, spectral interference counter-screen | shares compounds with DNMT1 block | 200 tested, under 10 active | AID 602382; call rule not given here
DNMT1 confirm – confirmation of human DNMT1 inhibitors; inhibition, % at 10 µM; 2,300 tested, 8% active; shares compounds with DNMT1 block; AID 602385; DNMT1 molecular beacon HinP1I cleavage, fluorescence;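 active means average inhibition of at least 30% in the single-concentration confirmation test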
Beacon interf – shows spectral interference in the DNMT1 beacon assay; shares compounds with DNMT1 block; DNMT1 molecular beacon spectral interference counterscreen, fluorescence 485/520; activation (fluorescence interference), % at 10 µM; 2,300 tested, 1% active; AID 602387;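 active means activation of at least 30% at 10 µM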;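 further: DNMT1 catalytic domain with a HinP1I cleavage step and a FAM/dabcyl DNA beacon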
Hits are given with their value; n = inactive; x = not tested or not shown. Unless noted, no stated cut-off is given here; in the data, active means inhibition above about 50%; inactive means the rest.

SMILES	CASP6 VEID inh	NSD2 inh	DNMT1 block	HCV NS3 hel inh	DNMT1 confirm	Beacon interf	others
O=C1c2ccccc2C(=O)N1CCc1c(-c2[nH]c3ccccc3c2CCN2C(=O)c3ccccc3C2=O)[nH]c2ccccc12	n	x	56	x	n	n
N#Cc1ccc(CSc2nnc(NC(=O)CCc3nc4ccccc4c(=O)[nH]3)s2)cc1	n	n	68	x	n	n
Cc1ccccc1-c1cc2nc(C)c(C)c(=O)n2[nH]1	n	n	84	n	n	n
COc1ccc(-c2ccc(NC(=O)c3ccc(Br)o3)cc2)nn1	n	n	56	x	n	n
CS(=O)(=O)N1CC2(C1)[C@@H](c1ccccc1)[C@H](CO)N2C(=O)C1CCC1	n	x	x	x	x	x
CCN(C(=O)COC(=O)CCOc1ccc(C(C)(C)C)cc1)c1c(N)n(Cc2ccccc2)c(=O)[nH]c1=O	n	n	63	x	n	n
Cc1ccc(C)c(NC(=O)CN(C)C(=O)c2ccccc2OCc2c(C)noc2C)c1	n	n	n	x	x	x
CN(C)C(=O)C[C@H]1CC[C@@H]2[C@H](COC[C@@H](O)CN2Cc2ccc(C(F)(F)F)cc2)O1	n	x	x	x	x	x
O=C(Nc1cc2c(oc1=O)CCCC2=O)c1ccc(Cl)cc1	x	n	97	n	n	n
COC(=O)c1sc(N2C(=O)C(=O)/C(=C(/O)c3ccc(C)cc3)C2c2ccco2)nc1C (stereo not drawn)	x	x	x	n	x	x
CCN(C(=O)COC(=O)/C=C/c1ccccc1[N+](=O)[O-])C1CCS(=O)(=O)C1 (stereo not drawn)	n	n	n	n	x	x
CN1C(=O)c2cc(NC(=O)C3CCCCC3)ccc2OC[C@@H]2O[C@@H](CC(=O)NCCc3ccncc3)CC[C@H]21	n	x	x	x	x	x
Cc1ccc(CSCC(=O)N/N=C/c2ccc(OCC(=O)Nc3ccc(C)cc3)cc2)cc1	x	n	69	n	n	n
CN(C)N1C(N)=C(C#N)C(c2ccc(Cl)cc2)C2=C1CCCC2=O (stereo not drawn)	n	n	n	n	x	x
CC1=NN(c2nc(N)nc(/C(C#N)=C/c3ccc([N+](=O)[O-])o3)n2)C(C)(C)C1	n	x	54	x	n	n
C[C@H](CO)N1C[C@H](C)[C@H](CN(C)C)Oc2ccc(NS(=O)(=O)c3ccc(Cl)cc3)cc2CC1=O	n	x	x	x	x	x
CN(C)C(CNC(=O)C1CC(=O)N(c2cccc(C(F)(F)F)c2)C1)c1ccccc1 (stereo not drawn)	n	n	91	x	n	n
CCC(C)n1c(NC(=O)c2ccccc2)c(C#N)c2nc3ccccc3nc21 (stereo not drawn)	x	x	73	n	n	n
O=C(NCC[C@H]1CC[C@@H](NC(=O)C2CC2)[C@@H](CO)O1)c1cc(Cl)cc(Cl)c1	n	x	x	x	x	x
COc1cc(/C=C2\SC(=O)N(c3ccc(Cl)cc3)C2=O)cc([N+](=O)[O-])c1O	n	x	86	n	n	n
CCOC(=O)c1c(NC(=O)CSc2nnc(C)o2)sc(C)c1C	n	n	59	n	n	n
C=C(C)C(=O)Nc1cccc(C2=NOC3(C2)C[C@H](C(N)=O)N(C(=O)c2ccccc2)C3)c1 (stereo partly drawn)	n	x	91	x	n	n
O=C(COC(=O)C1CCN(S(=O)(=O)c2cc([N+](=O)[O-])ccc2Cl)CC1)Nc1ncc(Cl)cc1Cl	x	x	86	n	n	n
C[C@@H]1CN([C@@H](C)CO)C(=O)c2cc(NC(=O)c3ccccc3)ccc2O[C@@H](C)CCCCO[C@H]1CN(C)Cc1ccc(C(=O)O)cc1	n	x	x	x	x	x
N#Cc1c(N)n(CCNC(=O)c2ccc(Cl)cc2)c2nc3ccccc3nc12	x	n	n	n	x	x
SMILES	CASP6 VEID inh	NSD2 inh	DNMT1 block	HCV NS3 hel inh	DNMT1 confirm	Beacon interf	others
CCCn1c(SCc2nc3sc(C)c(C)c3c(=O)[nH]2)nc2ccccc2c1=O	x	n	54	n	n	n
Cc1ccc(S(=O)(=O)N(C)C[C@H]2OCCCC[C@H](C)Oc3ccc(NC(=O)NC(C)C)cc3C(=O)N([C@@H](C)CO)C[C@@H]2C)cc1	n	x	x	x	x	x
Cc1ccc(SCc2cc(=O)c3c(=O)n(-c4ccccc4)[nH]c3[nH]2)cc1	n	n	n	n	x	x
C=CCn1c(SCC(=O)c2[nH]c(C)c(C(=O)OCC)c2C)nc2scc(-c3ccccc3)c2c1=O	n	n	57	n	n	n
CCc1ccc(NC(=O)c2noc3c2CCC3)cc1	x	n	80	n	n	n
COc1ccc(C(=O)CC(=O)C(=O)NCCc2cccc(C)c2)cc1	x	n	89	n	n	n
COc1ccc(NC(=O)N(C)C[C@@H]2Oc3ccc(NS(C)(=O)=O)cc3CC(=O)N([C@H](C)CO)C[C@@H]2C)cc1	n	x	x	x	x	x
CN1CCN(C(c2ccc(F)cc2)c2ccc3cccnc3c2O)CC1 (stereo not drawn)	x	n	n	x	x	x
C[C@@H]1CCCCO[C@H](CN(C)C(=O)Nc2ccc(F)cc2)[C@@H](C)CN([C@H](C)CO)C(=O)c2cc(NC(=O)Nc3ccc4c(c3)OCO4)ccc2O1	n	x	x	x	x	x
O=C(N/N=C/c1ccco1)c1cccc(N2CCCC2=O)c1	n	n	n	n	x	x
COc1cc(NC(=O)c2ccc(Cl)cc2Cl)ccc1-c1cc2ccccc2oc1=O	x	n	66	n	n	n
CSCC[C@H](NS(=O)(=O)c1ccc(C(C)=O)cc1)c1nnc2ccccn12	37	n	55	n	n	n
C=C(C)C(=O)Nc1cccc(C2=NOC3(C2)C[C@@H](C(N)=O)N(C(=O)C(=C)C)C3)c1 (stereo partly drawn)	38	x	103	x	60	n	Beacon interf DR=n
COc1ccc(S(=O)(=O)N2CCCOC2CNC(=O)C(=O)NCc2ccco2)cc1C (stereo not drawn)	n	n	71	n	n	n
O=C(O)[C@H]1[C@H](CO)[C@H]2Cn3c(ccc(-c4cncnc4)c3=O)[C@H]2N1C(=O)C1CCCC1	n	x	x	x	x	x
CC1(C)NC(=O)N(CCOCCOc2ccccc2)C1=O	n	n	n	n	x	x
CCOC(=O)Nc1ccc2c(c1)N(C(=O)CCN(C)C)c1ccccc1CC2	n	n	n	n	x	x
CCc1nc2oc3cc(OC)ccc3c(=O)c2c(=O)n1Cc1ccco1	x	n	n	n	x	x
CC1=C(C(=O)OC(C)C)C(c2ccc(Cl)cc2)n2c(sc(=Cc3ccc(OCC(=O)O)cc3)c2=O)=N1 (stereo not drawn)	n	x	104	x	105	n	Beacon interf DR=n
O=C1CN(S(=O)(=O)c2ccccc2)C[C@@H]2[C@@H](c3ccc(Br)cc3)[C@@H](CO)N12	n	x	x	x	x	x
O=C(Nc1ccccc1)N[C@@H]1CC[C@@H](CCn2cc(-c3ccccc3F)nn2)O[C@H]1CO	n	x	x	x	x	x
COC(=O)c1ccc(N2NC(=O)/C(=C/c3ccc(-c4ccc(Cl)c(C(=O)O)c4)o3)C2=O)cc1	58	n	79	n	n	n
CCCNC(=O)N[C@@H]1CC[C@H](CCn2cc(C3CCCCC3)nn2)O[C@H]1CO	n	x	x	x	x	x
COc1ccc2nc(NC(=O)c3cccc(-c4cc5ccccc5oc4=O)c3)sc2c1	x	n	58	n	n	n

From PubChem
